Here are results for 15 compounds from ChEMBL document CHEMBL4813978 (Bioorg Med Chem Lett, 2021).

The target in series [1] is T1, Muscarinic acetylcholine receptor M1 (Homo sapiens, UniProt P11229).
T1 sequence (P11229 whole entry): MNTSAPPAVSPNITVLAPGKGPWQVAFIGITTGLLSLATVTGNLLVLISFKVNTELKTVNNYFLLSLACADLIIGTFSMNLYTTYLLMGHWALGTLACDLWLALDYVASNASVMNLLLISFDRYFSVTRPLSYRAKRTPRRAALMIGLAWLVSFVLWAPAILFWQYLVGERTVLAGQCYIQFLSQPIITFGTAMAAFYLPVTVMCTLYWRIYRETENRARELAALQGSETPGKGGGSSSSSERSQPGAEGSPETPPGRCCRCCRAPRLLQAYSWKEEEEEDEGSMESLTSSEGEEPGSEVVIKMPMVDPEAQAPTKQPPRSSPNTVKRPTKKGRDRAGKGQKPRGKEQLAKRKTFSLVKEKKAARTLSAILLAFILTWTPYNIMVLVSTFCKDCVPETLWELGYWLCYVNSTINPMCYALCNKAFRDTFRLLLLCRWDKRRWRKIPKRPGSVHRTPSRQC
Put plainly: Agonist activity at muscarinic M1 receptor (unknown origin) expressed in CHO cells. The class given is functional, cell-based.

Series [2] addresses T2, Muscarinic acetylcholine receptor M2 (Homo sapiens, UniProt P08172).
T2 sequence (P08172 whole entry): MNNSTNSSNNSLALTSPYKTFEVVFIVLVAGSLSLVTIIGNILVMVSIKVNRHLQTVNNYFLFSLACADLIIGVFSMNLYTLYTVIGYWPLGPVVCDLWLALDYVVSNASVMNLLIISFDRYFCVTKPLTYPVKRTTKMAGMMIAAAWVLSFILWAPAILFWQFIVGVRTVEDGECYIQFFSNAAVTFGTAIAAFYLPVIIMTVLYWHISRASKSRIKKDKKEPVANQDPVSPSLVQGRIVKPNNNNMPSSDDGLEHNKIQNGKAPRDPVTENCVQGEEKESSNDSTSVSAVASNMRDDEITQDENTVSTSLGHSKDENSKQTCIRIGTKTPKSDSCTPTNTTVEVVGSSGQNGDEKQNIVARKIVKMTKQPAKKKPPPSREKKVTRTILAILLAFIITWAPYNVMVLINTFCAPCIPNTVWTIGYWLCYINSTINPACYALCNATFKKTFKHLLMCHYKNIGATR
Put plainly: Agonist activity at muscarinic M2 receptor (unknown origin) expressed in CHO cells. In kind it is functional, cell-based. The procedure, abridged:
(§1)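 Agonist-mode EC50 with Emax. Emax given as mean ± SE of two or more experiments.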

In series [3] the target is Muscarinic acetylcholine receptor M3 (Homo sapiens, UniProt P20309). Put plainly: Agonist activity at muscarinic M3 receptor (unknown origin) expressed in CHO cells. The class given is functional, cell-based.
Chain of Muscarinic acetylcholine receptor M3 (P20309 whole entry): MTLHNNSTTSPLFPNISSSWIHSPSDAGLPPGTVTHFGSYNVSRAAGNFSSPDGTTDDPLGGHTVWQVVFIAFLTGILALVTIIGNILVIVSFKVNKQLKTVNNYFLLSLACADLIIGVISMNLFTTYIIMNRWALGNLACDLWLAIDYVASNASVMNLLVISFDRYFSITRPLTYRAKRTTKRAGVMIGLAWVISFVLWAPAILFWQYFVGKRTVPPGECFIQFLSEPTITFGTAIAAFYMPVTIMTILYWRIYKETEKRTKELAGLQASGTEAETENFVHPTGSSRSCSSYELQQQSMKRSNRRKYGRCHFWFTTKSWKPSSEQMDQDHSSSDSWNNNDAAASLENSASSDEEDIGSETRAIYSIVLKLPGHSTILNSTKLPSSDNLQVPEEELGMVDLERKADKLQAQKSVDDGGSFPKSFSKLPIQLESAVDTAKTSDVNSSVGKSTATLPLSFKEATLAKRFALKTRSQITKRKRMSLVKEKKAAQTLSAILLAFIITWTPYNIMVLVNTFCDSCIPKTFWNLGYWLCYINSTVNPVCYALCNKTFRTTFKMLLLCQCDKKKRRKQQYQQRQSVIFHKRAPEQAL
The target of series [4] is T3, Muscarinic acetylcholine receptor M4 (Homo sapiens, UniProt P08173).
T3 sequence (P08173 whole entry): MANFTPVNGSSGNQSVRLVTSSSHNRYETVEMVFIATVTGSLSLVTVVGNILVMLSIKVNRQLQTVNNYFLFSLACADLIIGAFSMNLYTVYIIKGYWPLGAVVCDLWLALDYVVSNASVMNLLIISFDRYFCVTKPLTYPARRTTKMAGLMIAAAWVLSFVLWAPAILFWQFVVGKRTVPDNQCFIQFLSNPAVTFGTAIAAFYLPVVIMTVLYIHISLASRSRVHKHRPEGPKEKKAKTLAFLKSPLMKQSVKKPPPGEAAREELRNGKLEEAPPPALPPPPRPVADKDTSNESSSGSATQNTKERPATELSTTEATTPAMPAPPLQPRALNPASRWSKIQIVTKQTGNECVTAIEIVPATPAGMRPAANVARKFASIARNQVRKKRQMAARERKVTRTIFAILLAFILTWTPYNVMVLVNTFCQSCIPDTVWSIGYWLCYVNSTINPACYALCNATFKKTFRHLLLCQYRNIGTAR
Put plainly: Agonist activity at muscarinic M4 receptor (unknown origin) expressed in CHO cells. The class given is functional, cell-based. Put shortly: as §1

Series [5] is described as follows: Glutathione reactivity of compound assessed as compound-dGSH conjugate formation incubated by fluorescence detector. In kind it is physicochemical. Put shortly:
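Test compounds incubated with dansyl-glutathione (dGSH) and a human hepatocyte microsome fraction. The test compound–dGSH conjugate was quantified by fluorescence detection and reported as μmol/L.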

Another series has as its target D(1A) dopamine receptor (Homo sapiens, UniProt P21728). Put plainly: Antagonist activity at human D1 receptor expressed in CHO cells assessed as inhibition of dopamine-induced calcium accumulation. In kind it is functional, cell-based.
For the next series, the target named is D(2) dopamine receptor (Homo sapiens, UniProt P14416). Put plainly: Antagonist activity at human D2 receptor expressed in CHO cells assessed as inhibition of dopamine-induced calcium accumulation. The class given is functional, cell-based.
Chain of D(2) dopamine receptor (P14416 whole entry): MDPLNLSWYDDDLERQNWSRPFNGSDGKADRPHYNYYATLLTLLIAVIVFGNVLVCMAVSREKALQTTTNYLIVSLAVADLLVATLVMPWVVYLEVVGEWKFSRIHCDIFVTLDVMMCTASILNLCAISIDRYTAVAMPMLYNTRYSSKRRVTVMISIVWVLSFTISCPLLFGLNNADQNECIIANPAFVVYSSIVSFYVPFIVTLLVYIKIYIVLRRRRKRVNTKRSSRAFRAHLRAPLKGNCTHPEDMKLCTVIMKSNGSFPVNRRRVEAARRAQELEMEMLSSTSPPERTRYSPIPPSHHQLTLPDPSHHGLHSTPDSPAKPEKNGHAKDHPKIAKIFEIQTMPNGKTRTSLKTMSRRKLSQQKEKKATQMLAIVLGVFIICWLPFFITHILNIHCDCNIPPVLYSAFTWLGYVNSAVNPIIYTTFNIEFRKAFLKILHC
A short description of series [6]: Drug concentration in po dosed mouse brain measured after 1 hr. The class given is ADME, organism-based. The following applies: read-out: Drug uptake.
The nature of series [7]: Ratio of drug level in brain to plasma in po dosed mouse after 1 hr. In kind it is ADME, organism-based. The note with it: read-out: BPR.
Series [8] can be described thus: Drug concentration in po dosed mouse plasma measured after 1 hr. In kind it is ADME, organism-based.

Chain of D(1A) dopamine receptor (P21728 whole entry): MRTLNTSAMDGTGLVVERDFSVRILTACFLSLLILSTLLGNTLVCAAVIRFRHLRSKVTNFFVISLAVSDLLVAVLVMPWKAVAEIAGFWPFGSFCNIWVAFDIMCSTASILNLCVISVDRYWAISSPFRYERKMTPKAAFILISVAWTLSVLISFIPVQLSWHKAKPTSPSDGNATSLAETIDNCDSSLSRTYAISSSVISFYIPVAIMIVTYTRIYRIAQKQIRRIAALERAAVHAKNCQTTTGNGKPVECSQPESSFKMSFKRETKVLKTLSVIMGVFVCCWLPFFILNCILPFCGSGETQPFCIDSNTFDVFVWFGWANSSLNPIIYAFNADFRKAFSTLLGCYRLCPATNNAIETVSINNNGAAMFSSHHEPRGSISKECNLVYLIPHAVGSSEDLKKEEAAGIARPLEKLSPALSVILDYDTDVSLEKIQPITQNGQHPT

`CN1CC=C(C2=Nc3cc(Cl)ccc3Nc3ccccc32)CC1`: the EC50 in series [1] is 0.35 µM; in series [2] it was above 10 µM; in [3] it was 0.64 µM; in series [4] it was above 10 µM. The Activity in series [5] worked out at 0.21 µmol/L.
Take `CCc1ccc2c(c1)C(C1=C[C@H](C)N(C)CC1)=Nc1cc(Cl)ccc1N2`: in series [1], the EC50 was above 10 µM.
Consider `Cc1ccc2c(c1)N=C(C1=C[C@H](C)N(C)CC1)c1cc(F)ccc1N2`, for which, in series [1], the half-maximal effective concentration (EC50) was above 10 µM.
On to `Fc1ccc2c(c1)C(C1=CCNCC1)=Nc1cc(Cl)ccc1N2`, for which the EC50 in [1], in series [2], in series [3] and in series [4] was above 10 µM in each case.
Regarding `CN1CC=C(C2=Nc3cc(Cl)ccc3Nc3ccc(F)cc32)CC1`, the results for the Ki at D(1A) dopamine receptor and on D(2) dopamine receptor were 0.035 µM and 0.41 µM, respectively. In addition, the half-maximal effective concentration (EC50) in series [1] is 4.7 µM; in series [2], above 10 µM; in [3], above 10 µM; in [4] it was above 10 µM. For the same compound, in series [5], the Activity stood at 0.3 µmol/L.
On to `CCN1CC=C(C2=Nc3cc(Cl)ccc3Nc3ccc(F)cc32)CC1`, for which the EC50 in series [1] and in [4] was above 10 µM throughout. For the same compound, on D(2) dopamine receptor, the Ki is 0.34 µM. Also, the Activity in [5] came out at 0.27 µmol/L.
Take `COc1ccc2c(c1)C(C1=CCN(C)CC1)=Nc1cc(C)ccc1N2`: the EC50 in series [1] and in series [4] was above 10 µM each time. For the same compound, the Ki at D(2) dopamine receptor is 0.329 µM. Further, in series [5], the Activity was found to be 0.07 µmol/L.
Take `Cc1ccc2c(c1)N=C(C1=CCNCC1)c1cc(F)ccc1N2`: the EC50 in series [1], in series [2], in series [3] and in [4] was above 10 µM each time. For the same compound, the concentration at 1 h in series [6] came out at 0.063 µM.
In the case of `Cc1ccc2c(c1)N=C(C1=CCN(C)CC1)c1cc(C)ccc1N2`, the Ki was 0.057 µM on D(1A) dopamine receptor and 0.694 µM at D(2) dopamine receptor. Further, the EC50 in series [1] and in series [4] was above 10 µM throughout. For the same compound, the Activity in series [5] was 0.22 µmol/L.
As for `CCc1ccc2c(c1)C(C1=CCN(C)CC1)=Nc1cc(C)ccc1N2`, the EC50 in series [1] and in series [4] was above 10 µM each time.
As to `Cc1ccc2c(c1)N=C(C1=CCN(C)CC1)c1cc(F)ccc1N2`, the EC50 was 0.31 µM in series [1], above 10 µM in series [2], above 10 µM in series [3] and above 10 µM in series [4]. In addition, in series [7], the Kp at 1 h was determined as 5.2. The figures for the concentration at 1 h in series [8] and in series [6] were 0.36 µM and 1.84 µM, respectively.
`CN1CC=C(C2=Nc3cc(F)ccc3Nc3ccc(Cl)cc32)CC1`: the EC50 in series [1] and in series [4] was above 10 µM throughout. The inhibitory constant (Ki) on D(2) dopamine receptor came out at 0.108 µM.
In the case of `CC(C)N1CC=C(C2=Nc3cc(Cl)ccc3Nc3ccc(F)cc32)CC1`, the EC50 in series [1] and in series [4] was above 10 µM throughout. In [5], the Activity came to 0.29 µmol/L.
For `CN1CCN(C2=Nc3cc(Cl)ccc3Nc3ccccc32)CC1` [CLOZAPINE], in series [5], the Activity turned out to be 7.5 µmol/L.
Regarding `Clc1ccc2c(c1)N=C(N1CCNCC1)c1ccccc1N2` [N-DESMETHYLCLOZAPINE], the values for the Ki at D(1A) dopamine receptor and at D(2) dopamine receptor were 0.08 µM and 0.489 µM, respectively. The EC50 in [1] was 0.048 µM; in series [2], above 10 µM; in [3], 0.67 µM.
